Results taken from ChEMBL document CHEMBL1126152, “Fluoronaphthyridines as antibacterial agents. 4. Synthesis and structure-activity relationships of 5-substituted-6-fluoro-7-(cycloalkylamino)-1,4-dihydro-4-oxo-1,8- naphthyridine-3-carboxylic acids” (J Med Chem, 1992).
In brackets after ≈: the same amount, converted by molar mass.

How the values were obtained:
[1] = test system: Streptococcus pneumoniae; test: Antibacterial activity against Streptococcus pneumoniae; format: functional
[2] = test system: Serratia marcescens; test: In vitro for antibacterial activity against Serratia marcescens; format: functional
Summary of the method: (§1)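 MIC by serial 2-fold broth dilution in nutrient broth with an inoculum of 10^6 CFU/mL. Compound range was 0.0005–250 μg/mL. Plates were incubated 18 h at 37 °C. MIC was taken as the lowest concentration preventing visible growth.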

[3] = test system: Bacteroides fragilis; test: In vitro for antibacterial activity against […].; format: functional; summary of the method: as §1
[4] = test system: Proteus mirabilis; test: In vitro for antibacterial activity against Proteus mirabilis; format: functional; summary of the method: as §1
[5] = test system: Enterobacter cloacae; test: In vitro for antibacterial activity against Enterobacter cloacae; format: functional
[6] = test system: Escherichia coli; test: In vitro for antibacterial activity against Escherichia coli; format: functional; summary of the method: as §1
[7] = test system: Morganella morganii; test: In vitro for antibacterial activity against Morganella morganii; format: functional; summary of the method: as §1
[8] = test system: Klebsiella pneumoniae; test: In vitro for antibacterial activity against Klebsiella pneumoniae; format: functional; summary of the method: as §1
[9] = test system: Staphylococcus aureus; test: Antibacterial activity against Staphylococcus aureus; format: functional
[10] = test system: Pseudomonas aeruginosa; test: In vitro for antibacterial activity against Pseudomonas aeruginosa; format: functional; summary of the method: as §1
[11] = test system: Enterococcus faecalis; test: In vitro for antibacterial activity against Enterococcus faecalis; format: functional; summary of the method: as §1
[12] = Lethal dose was determined in OF1-strain female Swiss mice after intra venous administration of the drug; details: mouse, in vivo, iv
[13] = Solubility was measured at PH - 7.2 buffer
[14] = test system: Escherichia coli; test: Compound was tested for […] against Escherichia coli A 15119 after oral administration of drug in mice; format: functional; details: read-out: PD50
Summary of the method: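 Mouse protection test against systemic infection. Compound was dissolved in sterile water and given orally to female OF1-strain Swiss mice weighing 18–25 g, with five mice per group.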

[15] = Partition coefficient (logD); details: octanol/water
[16] = test system: Streptococcus pneumoniae; test: animal or person; format: functional; details: in Mus musculus, po, read-out: PD50
[17] = test system: Staphylococcus aureus; test: animal or person; format: functional; details: in Mus musculus, po, read-out: PD50
[18] = test system: Pseudomonas aeruginosa; test: animal or person; format: functional; details: in Mus musculus, po, read-out: PD50
[19] = Lethal dose was determined in OF1-strain female Swiss mice after oral administration of the drug; details: mouse, in vivo

Compound	MIC [1] [µg/mL]	MIC [2] [µg/mL]	MIC [3] [µg/mL]	MIC [4] [µg/mL]	MIC [5] [µg/mL]	MIC [6] [µg/mL]	MIC [7] [µg/mL]	MIC [8] [µg/mL]	MIC [9] [µg/mL]	MIC [10] [µg/mL]	MIC [11] [µg/mL]	LD50 [12] [mg/kg]	solubility [13] [µg/mL]	ED50 [14] [mg/kg]	logD [15]	ED50 [16] [mg/kg]	ED50 [17] [mg/kg]	ED50 [18] [mg/kg]	LD50 [19] [mg/kg]
Cc1c(F)c(N2CC3CC2CN3)nc2c1c(=O)c(C(=O)O)cn2C1CC1 (stereo not drawn)	0.13 (≈ 0.363 µM)	0.03 (≈ 0.0837 µM)	1 (≈ 2.79 µM)	0.016 (≈ 0.0446 µM)	0.002 (≈ 0.00558 µM)	0.002 (≈ 0.00558 µM)	0.016 (≈ 0.0446 µM)	0.002 (≈ 0.00558 µM)	0.002 (≈ 0.00558 µM)	0.25 (≈ 0.698 µM)	0.13 (≈ 0.363 µM)	131	20 (≈ 55.8 µM)	0.9	0.48	43	5.4	2.7	1750
Cc1c(F)c(N2CC[C@H](N)C2)nc2c1c(=O)c(C(=O)O)cn2-c1ccc(F)cc1F	0.03 (≈ 0.0717 µM)	0.03 (≈ 0.0717 µM)	0.25 (≈ 0.598 µM)	0.008 (≈ 0.0191 µM)	0.002 (≈ 0.00478 µM)	0.002 (≈ 0.00478 µM)	0.03 (≈ 0.0717 µM)	0.002 (≈ 0.00478 µM)	0.002 (≈ 0.00478 µM)	0.25 (≈ 0.598 µM)	0.06 (≈ 0.143 µM)	84	50 (≈ 120 µM)	1.8	1.22	7.9	1.7	2.2	2500
N[C@H]1CCN(c2nc3c(c(-c4ccccc4)c2F)c(=O)c(C(=O)O)cn3C2CC2)C1	8 (≈ 19.6 µM)	16 (≈ 39.2 µM)	125 (≈ 306 µM)	16 (≈ 39.2 µM)	2 (≈ 4.9 µM)	1 (≈ 2.45 µM)	8 (≈ 19.6 µM)	2 (≈ 4.9 µM)	2 (≈ 4.9 µM)	32 (≈ 78.3 µM)	64 (≈ 157 µM)								
CC(C)(C)n1cc(C(=O)O)c(=O)c2cc(F)c(N3CCNCC3)nc21	1 (≈ 2.87 µM)	0.06 (≈ 0.172 µM)	8 (≈ 23 µM)	0.13 (≈ 0.373 µM)	0.06 (≈ 0.172 µM)	0.02 (≈ 0.0574 µM)	0.06 (≈ 0.172 µM)	0.03 (≈ 0.0861 µM)	0.06 (≈ 0.172 µM)	0.5 (≈ 1.44 µM)	1 (≈ 2.87 µM)		820 (≈ 2350 µM)		-0.33				
Cc1c(F)c(N2CC[C@H](N)C2)nc2c1c(=O)c(C(=O)O)cn2C(C)(C)CF	2 (≈ 5.26 µM)	0.5 (≈ 1.31 µM)	2 (≈ 5.26 µM)	0.5 (≈ 1.31 µM)	0.25 (≈ 0.657 µM)	0.016 (≈ 0.0421 µM)	0.5 (≈ 1.31 µM)	0.03 (≈ 0.0789 µM)	0.25 (≈ 0.657 µM)	2 (≈ 5.26 µM)	2 (≈ 5.26 µM)								

The next lines start with results.

MIC [1] [µg/mL]	MIC [2] [µg/mL]	MIC [3] [µg/mL]	MIC [4] [µg/mL]	MIC [5] [µg/mL]	MIC [6] [µg/mL]	MIC [7] [µg/mL]	MIC [8] [µg/mL]	MIC [9] [µg/mL]	MIC [10] [µg/mL]	MIC [11] [µg/mL]	Compound	LD50 [12] [mg/kg]	solubility [13] [µg/mL]	ED50 [14] [mg/kg]	logD [15]	ED50 [16] [mg/kg]	ED50 [17] [mg/kg]	ED50 [18] [mg/kg]	LD50 [19] [mg/kg]
0.008 (≈ 0.023 µM)	0.25 (≈ 0.718 µM)	1 (≈ 2.87 µM)	0.13 (≈ 0.373 µM)	0.03 (≈ 0.0861 µM)	0.02 (≈ 0.0574 µM)	0.13 (≈ 0.373 µM)	0.03 (≈ 0.0861 µM)	0.004 (≈ 0.0115 µM)	0.25 (≈ 0.718 µM)	0.06 (≈ 0.172 µM)	CC(C)(C)n1cc(C(=O)O)c(=O)c2cc(F)c(N3CC[C@H](N)C3)nc21								
0.06 (≈ 0.148 µM)	0.06 (≈ 0.148 µM)	0.5 (≈ 1.24 µM)	0.03 (≈ 0.0742 µM)	0.016 (≈ 0.0396 µM)	0.008 (≈ 0.0198 µM)	0.06 (≈ 0.148 µM)	0.008 (≈ 0.0198 µM)	0.008 (≈ 0.0198 µM)	0.25 (≈ 0.618 µM)	0.13 (≈ 0.322 µM)	N[C@H]1CCN(c2nc3c(cc2F)c(=O)c(C(=O)O)cn3-c2ccc(F)cc2F)C1								
0.03 (≈ 0.0819 µM)	0.25 (≈ 0.682 µM)	16 (≈ 43.7 µM)	0.5 (≈ 1.36 µM)	0.13 (≈ 0.355 µM)	0.03 (≈ 0.0819 µM)	0.06 (≈ 0.164 µM)	0.03 (≈ 0.0819 µM)	0.03 (≈ 0.0819 µM)	1 (≈ 2.73 µM)	4 (≈ 10.9 µM)	CC(C)(CF)n1cc(C(=O)O)c(=O)c2cc(F)c(N3CC[C@H](N)C3)nc21				-0.56				
0.25 (≈ 0.694 µM)	1 (≈ 2.77 µM)	1 (≈ 2.77 µM)	8 (≈ 22.2 µM)	1 (≈ 2.77 µM)	0.5 (≈ 1.39 µM)	4 (≈ 11.1 µM)	1 (≈ 2.77 µM)	0.5 (≈ 1.39 µM)	16 (≈ 44.4 µM)	16 (≈ 44.4 µM)	CCc1c(F)c(N2CCNCC2)nc2c1c(=O)c(C(=O)O)cn2C1CC1								
